In experiment [1] the target is T1, Adenosine receptor A3 (Homo sapiens, UniProt P0DMS8).
T1 sequence (P0DMS8 whole entry): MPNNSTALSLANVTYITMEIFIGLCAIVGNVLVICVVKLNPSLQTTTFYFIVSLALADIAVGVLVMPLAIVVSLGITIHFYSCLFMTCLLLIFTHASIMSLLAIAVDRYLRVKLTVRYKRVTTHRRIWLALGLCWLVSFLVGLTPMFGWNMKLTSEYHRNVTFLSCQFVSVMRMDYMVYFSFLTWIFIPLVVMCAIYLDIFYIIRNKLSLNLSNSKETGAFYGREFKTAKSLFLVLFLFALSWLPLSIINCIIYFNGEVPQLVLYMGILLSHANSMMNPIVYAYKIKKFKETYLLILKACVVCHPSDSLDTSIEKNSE
Kind of experiment: Inhibition of [3H]MRE3008-F20 binding to human adenosine A3 receptor expressed in CHO cells; (n=3 - 6). It counts as cell-based.

The target of experiment [2] is T2, Adenosine receptor A2a (Homo sapiens, UniProt P29274). Nature of the experiment: Percent inhibition of [3H]ZM-241385 binding to human adenosine 2Aa receptor expressed in CHO cells; (n=3 - 6). Particulars: concentration not given here. It counts as cell-based. Details: concentration or dose not given beside the values.
Experiment [3] addresses T2, Adenosine receptor A2a. Nature of the experiment: Inhibition of [3H]ZM-241385 binding to human adenosine A2a receptor expressed in CHO cells; (n=3 - 6). It counts as cell-based. The procedure, abridged: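 Membranes from human A2A-transfected CHO cells, pretreated with adenosine deaminase. 50 µg protein incubated 60 min at 4 °C in 50 mM Tris HCl, 10 mM MgCl₂, pH 7.4 with [³H]ZM241385 and 6–8 concentrations of test ligand. Nonspecific binding defined with 1 µM ZM241385. Separated by filtration, counted by scintillation. Ki via Cheng–Prusoff.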

The next experiment has as its target T3, Adenosine receptor A2b (Homo sapiens, UniProt P29275).
T3 sequence (P29275 whole entry): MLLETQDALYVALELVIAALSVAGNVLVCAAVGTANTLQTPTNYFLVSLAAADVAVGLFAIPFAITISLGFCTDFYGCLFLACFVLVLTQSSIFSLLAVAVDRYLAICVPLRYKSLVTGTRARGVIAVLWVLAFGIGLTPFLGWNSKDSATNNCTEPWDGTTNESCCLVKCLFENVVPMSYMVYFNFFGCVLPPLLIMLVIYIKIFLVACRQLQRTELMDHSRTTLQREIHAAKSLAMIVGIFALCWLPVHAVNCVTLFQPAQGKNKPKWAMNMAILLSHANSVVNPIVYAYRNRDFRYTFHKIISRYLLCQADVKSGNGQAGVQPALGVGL
Kind of experiment: Inhibition of 100 nM-NECA stimulation of cAMP levels in human adenosine A2b receptor expressing CHO cells. The format is cell-based. The procedure, abridged:
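CHO cells stably transfected with human A2B receptor, grown in DMEM/F12 with 10% FCS and G418, 37 °C. Cells trypsinised and suspended at 1 × 10⁶ cells/assay in pH 7.4 buffer with 2 IU/ml adenosine deaminase and Ro 20-1724. Preincubated 10 min at 37 °C, then challenged with 100 nM NECA. Stopped with cold 6% TCA. cAMP measured by competitive binding to [³H]cAMP with adrenal binding protein. IC50 from sigmoid nonlinear regression.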

The target in the next experiment is T4, Adenosine receptor A1 (Homo sapiens, UniProt P30542).
T4 sequence (P30542 whole entry): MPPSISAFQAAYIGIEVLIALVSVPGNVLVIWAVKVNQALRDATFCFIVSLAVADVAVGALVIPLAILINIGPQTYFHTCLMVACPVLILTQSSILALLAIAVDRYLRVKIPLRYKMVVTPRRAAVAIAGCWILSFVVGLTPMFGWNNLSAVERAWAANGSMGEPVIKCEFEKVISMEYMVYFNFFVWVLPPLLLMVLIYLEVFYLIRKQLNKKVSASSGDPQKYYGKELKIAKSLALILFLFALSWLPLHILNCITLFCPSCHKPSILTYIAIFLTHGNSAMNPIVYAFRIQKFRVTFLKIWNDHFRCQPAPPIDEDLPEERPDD
Nature of the experiment: Inhibition of [3H]DPCPX binding to human adenosine A1 receptor expressed in CHO cells; (n=3 - 6). The format is cell-based. The procedure, abridged: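 Membranes from human A1-transfected CHO cells, pretreated with adenosine deaminase 3 IU/ml for 30 min at 37 °C. 50 µg protein incubated 120 min at 25 °C in 50 mM Tris HCl pH 7.4 with 1 nM [³H]DPCPX and 6–8 concentrations of test ligand. Nonspecific binding defined with 10 µM CHA. Separated by GF/B filtration, counted by scintillation. Ki via Cheng–Prusoff.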

Experiment [4] addresses T5, Adenosine receptor A1 (Homo sapiens) (UniProt P30542).
T5 sequence (whole entry): T4 sequence (P30542 whole entry)
Nature of the experiment: Percent inhibition [3H]DPCPX binding to human adenosine A1 receptor expressed in CHO cells; (n=3 - 6). As to conditions: concentration not given here. The arrangement: concentration or dose not given beside the values. It counts as cell-based.

The target in experiment [5] is T6, Adenosine receptor A2b (Homo sapiens) (UniProt P29275).
T6 sequence (whole entry): T3 sequence (P29275 whole entry)
Kind of experiment: Percent inhibition of human adenosine A2b receptor expressed in CHO cells. It counts as cell-based. Details: concentration or dose not given beside the values. Particulars: concentration not given here.

Experiment [6] addresses T1, Adenosine receptor A3. Nature of the experiment: Inhibition of cAMP accumulation in human adenosine A3 receptor assay as inhibition of Cl-IB-MECA. The format is functional.
For experiment [7], the target named is T5, Adenosine receptor A1 (Homo sapiens). Nature of the experiment: Percentage inhibition of [3H]DPCPX binding to human adenosine A1 receptor expressed in CHO cells; (n=3 - 6). The format is cell-based. As to conditions: concentration not given here.

T2 sequence (P29274 whole entry): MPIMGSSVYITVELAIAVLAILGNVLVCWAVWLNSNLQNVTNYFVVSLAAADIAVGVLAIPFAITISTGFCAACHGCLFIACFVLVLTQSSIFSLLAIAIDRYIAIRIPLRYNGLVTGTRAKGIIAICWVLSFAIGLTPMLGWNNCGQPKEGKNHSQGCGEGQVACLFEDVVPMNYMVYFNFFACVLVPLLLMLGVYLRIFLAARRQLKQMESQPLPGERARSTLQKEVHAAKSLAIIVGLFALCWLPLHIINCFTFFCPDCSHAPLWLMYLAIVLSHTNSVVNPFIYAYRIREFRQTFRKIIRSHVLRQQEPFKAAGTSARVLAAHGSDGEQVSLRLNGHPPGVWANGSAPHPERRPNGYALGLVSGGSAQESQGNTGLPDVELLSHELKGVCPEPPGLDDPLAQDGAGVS

For the molecule `Oc1nc2ccccc2c2nn(-c3ccc(Cl)cc3)cc12`, the Ki was 0.019 µM at Adenosine receptor A3 [1], above 1 µM at Adenosine receptor A2a [3] and above 1 µM on Adenosine receptor A1. Further, the inhibition at Adenosine receptor A2a [2] came out at 1%; in [4], 4%; in experiment [5], 1%. Besides, at Adenosine receptor A2b, the IC50 was above 1 µM.

Turning to `COc1nc2ccccc2c2nn(-c3ccccc3)cc12`, the Ki at Adenosine receptor A3 [1] is 0.166 µM; on Adenosine receptor A2a [3] it was above 1 µM; on Adenosine receptor A1, above 1 µM. Moreover, the inhibition stood at 5% on Adenosine receptor A2a [2], 16% in experiment [4] and 10% in experiment [5]. The IC50 against Adenosine receptor A2b is above 1 µM.

Turning to `CCc1ccc(-n2cc3c(O)nc4ccccc4c3n2)cc1`, the inhibition at Adenosine receptor A2a [2] came to 1%; in experiment [4], 12%; in [5] it was 13%.

Consider `c1ccc(-n2cc3cnc4ccccc4c3n2)cc1`, for which the values for the Ki on Adenosine receptor A3 [1], at Adenosine receptor A2a [3] and at Adenosine receptor A1 were 0.212 µM, above 1 µM and above 1 µM, respectively. Further, the results for the inhibition (on Adenosine receptor A2a [2]; in experiment [4]; in [5]) were 3%, 5% and 1%, respectively. The same molecule registered an IC50 against Adenosine receptor A2b above 1 µM.

`Oc1nc2ccccc2c2nn(-c3ccc(F)cc3)cc12`: the Ki at Adenosine receptor A3 [1] was 0.027 µM; on Adenosine receptor A2a [3], above 1 µM; at Adenosine receptor A1 it was above 1 µM. Besides, the inhibition (at Adenosine receptor A2a [2]; in experiment [4]; in [5]) was 10% throughout. On Adenosine receptor A2b, this molecule gave an IC50 above 1 µM.

With `c1ccc(CNc2nc3ccccc3c3nn(-c4ccccc4)cc23)cc1`, the inhibition constant Ki is 0.125 µM at Adenosine receptor A3 [1], above 1 µM at Adenosine receptor A2a [3] and above 1 µM at Adenosine receptor A1. Moreover, the inhibition worked out at 2% at Adenosine receptor A2a [2], 4% in [4] and 1% in experiment [5]. Besides, the IC50 on Adenosine receptor A2b was above 1 µM.

As to `COc1ccc(-n2cc3c(O)nc4ccccc4c3n2)cc1`, the Ki at Adenosine receptor A3 [1] is 0.016 µM; at Adenosine receptor A2a [3] it was above 1 µM; on Adenosine receptor A1 it was above 1 µM; at Adenosine receptor A3 [6] it was 0.042 µM. Moreover, the inhibition at Adenosine receptor A2a [2] amounted to 1%; in experiment [4], 1%; in experiment [5], 2%. The molecule further registered an IC50 at Adenosine receptor A2b above 1 µM.

`Cc1ccc(-n2cc3c(=O)[nH]c4ccccc4c3n2)cc1`: the Ki at Adenosine receptor A2a [3] and at Adenosine receptor A1 was above 1 µM each time. Also, the IC50 against Adenosine receptor A2b was above 1 µM.

In the case of `Cc1ccc(-n2cc3c(O)nc4ccccc4c3n2)cc1`, the inhibition on Adenosine receptor A2a [2] is 1%; in experiment [4], 3%; in experiment [5] it was 2%.

As to `CCc1ccc(-n2cc3c(=O)[nH]c4ccccc4c3n2)cc1`, the Ki was 0.157 µM on Adenosine receptor A3 [1], above 1 µM at Adenosine receptor A2a [3] and above 1 µM at Adenosine receptor A1. On Adenosine receptor A2b, this molecule had an IC50 above 1 µM.

As for `Oc1nc2ccccc2c2nn(-c3ccccc3)cc12`, the Ki at Adenosine receptor A3 [1] was 0.027 µM; on Adenosine receptor A2a [3], above 1 µM; on Adenosine receptor A1, above 1 µM; at Adenosine receptor A3 [6], 0.055 µM. Further, the inhibition was determined as 2% at Adenosine receptor A2a [2], 5% in experiment [7] and 1% in [5]. Further, the concentration for half-maximal inhibition (IC50) at Adenosine receptor A2b is above 1 µM.

For `Oc1nc2ccccc2c2nn(-c3ccccc3Cl)cc12`, the Ki is 0.044 µM at Adenosine receptor A3 [1], above 1 µM on Adenosine receptor A2a [3] and above 1 µM on Adenosine receptor A1. Moreover, the inhibition at Adenosine receptor A2a [2] was 1%; in experiment [4], 3%; in [5] it was 8%. The molecule also displayed an IC50 against Adenosine receptor A2b above 1 µM.

With `Sc1nc2ccccc2c2nn(-c3ccccc3)cc12`, the Ki was 0.22 µM on Adenosine receptor A3 [1], above 1 µM at Adenosine receptor A2a [3] and above 1 µM at Adenosine receptor A1. The inhibition is 8% on Adenosine receptor A2a [2], 14% in experiment [4] and 11% in experiment [5]. On Adenosine receptor A2b, this molecule displayed an IC50 above 1 µM.

What is called Ki is a dissociation constant, usually derived from enzyme kinetics or from competition with a known ligand. For orientation: inhibition means the change of the read-out against control, counted positive when it falls. Broadly, the IC50 is the point on the concentration scale where inhibition reaches its midpoint.

The record behind these values is ChEMBL document CHEMBL1140344, “New 2-arylpyrazolo[4,3-c]quinoline derivatives as potent and selective human A3 adenosine receptor antagonists” (J Med Chem, 2005).
